In ChEMBL document CHEMBL1154185 (J Med Chem, 2009):
Activity calls are given as the source filed them.

Columns and labels:
[1] = Toxicity in iv dosed mouse administered once daily for 5 consecutive days measured after 28 days; type: organism-based; conditions: in vivo
Outline: (§1)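 Healthy mice given compound i.v. (tail vein) in 50 μL saline once daily for 5 consecutive days (Monday-Friday) at 5, 10, 20, 40 or 80 mg/kg; 3 mice per group; body weight and survival followed over 28 days; MTD defined as dose just below lowest dose killing at least one mouse; means ± SEM.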

[2] = test system: A549; assay: Inhibition of cell migration of proapoptotic stimuli-resistant human A549 cells at 5 uM by quantitative video microscopy; type: functional, cell-based
Outline: (§2)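 Quantitative videomicroscopy of cells untreated or given 0.5 or 5 μM. Migration scored as MRDO, the greatest linear distance each single cell travels from its origin, over 12 or 24 h of observation. Means ± SEMs.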

[3] = test system: A549; assay: Reduction of colony formation in undifferentiated proapoptotic stimuli-resistant human A549 cells at 5 uM under anchorage-independent culture conditions by quantitative video microscopy; type: functional, cell-based
Outline: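 Soft-agar (anchorage-independent) culture of A549 cells, without or with 5 μM, for 38 days after plating. Colonies counted in three 0.4 mm² areas per condition, experiment in hexaplicate. Means ± SEMs.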

[4] = test system: A549; assay: Reduction of colony formation in undifferentiated proapoptotic stimuli-resistant human A549 cells at 5 uM under anchorage-independent culture conditions by quantitative video microscopy
[5] = test system: U-373MG ATCC; assay: Cytostatic activity against proapoptotic stimuli-resistant human U373 cells at 5 uM after 72 hrs by quantitative video microscopy; type: functional, cell-based
Outline: (§3)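 Phase-contrast time-lapse videomicroscopy with 5 μM for 72 h vs untreated control. Growth level = cell count in last frame / first frame (0 h). Global growth ratio compares treated with control growth level. Counts done in triplicate with an interactive tool. Morphology followed over the same period.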

[6] = test system: U-373MG ATCC; assay: Inhibition of cell migration of proapoptotic stimuli-resistant human U373 cells at 5 uM by quantitative video microscopy; type: functional, cell-based; outline: as §2
[7] = Growth inhibition of human WS1 cells after 72 hrs by MTT assay; type: cell-based; conditions: WS1, 72 h
Outline: (§4)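 Cells plated 24 h in 96-well plates (10,000-40,000 cells/mL by cell type) in MEM (5% or 10% heat-inactivated FBS; with 100 μM non-essential amino acids for WI-38 and NHDF) or RPMI 10% FBS (A549), then exposed 72 h to compound up to 100 μM; MTT reduction read at 570 nm (reference 630 nm); sextuplicate.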

[8] = test system: U-373MG ATCC; assay: Reduction of colony formation in undifferentiated proapoptotic stimuli-resistant human U373 cells at 0.5 uM under anchorage-independent culture conditions by quantitative video microscopy; type: functional, cell-based
[9] = Growth inhibition of proapoptotic stimuli-resistant human U373 cells after 72 hrs by MTT assay; type: functional, cell-based, U-373MG ATCC; conditions: Homo sapiens, U373 MG, 72 h
Outline: (§5)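 MTT assay. Cells were plated at 10,000–40,000 cells/mL and left 24 h to attach, then exposed to compound for 72 h (untreated controls). Formazan was read at 570 nm (reference 630 nm). Tested up to 10 μM (first panel) or up to 100 μM (second panel). Sextuplicate. U373 grown in MEM + 5% FBS; Hs683, SK-MEL-28 and B16F10 in RPMI + 10% FBS.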

[10] = test system: B16-F10; assay: Antitumor activity against mouse B16F10 cells implanted in B6D2F1 mouse assessed as increase in mouse survival at 40 mg/kg, iv administered thrice weekly for 3 consecutive weeks starting from 5th day post tumor grafting; type: functional, organism-based; parameters: dose 40 mg/kg
Outline: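 Female B6D2F1 mice (17-19 g) received stereotactic brain implants of B16F10 melanoma cells, all on the same day. Treatment started on day 5 post-graft: 40 mg/kg i.v. (tail vein) in 50 μL, Mon/Wed/Fri for 3 consecutive weeks. Controls received 50 μL saline i.v.; the reference arm got cisplatin 5 mg/kg i.p. on the same schedule. 11 mice per group; survival analysed.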

[11] = test system: U-373MG ATCC; assay: Increase in polymerized actin levels in proapoptotic stimuli-resistant human U373 cells at 5 uM after 6 hrs by fluorescence microscopy; type: functional, cell-based
Outline: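 U373 cells, untreated or exposed to 5 μM for 6 h, stained and imaged by computer-assisted fluorescence microscopy. Fibrillar (polymerized) actin labelled with Alexa Fluor488-phallacidin (green); globular actin with Alexa Fluor594-DNase I (red).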

[12] = test system: U-373MG ATCC; assay: Cytotoxic activity against proapoptotic stimuli-resistant human U373 cells assessed as induction of cell death at 5 uM after 72 hrs by quantitative video microscopy; type: functional, cell-based; outline: as §3
[13] = test system: A549; assay: Cytotoxic activity against proapoptotic stimuli-resistant human A549 cells assessed as induction of cell death at 5 uM after 72 hrs by quantitative video microscopy; type: functional, cell-based; outline: as §3
[14] = test system: A549; assay: Inhibition of cytokinesis in proapoptotic stimuli-resistant human A549 cells at 5 uM after 72 hrs by quantitative video microscopy; type: functional, cell-based
Outline: (§6)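 Quantitative videomicroscopy with 5 μM for 72 h. Mitoses counted within a 2 mm² frame over the 72 h observation. Single cells in treated colonies were tracked at high magnification to follow mitosis and cytokinesis over time.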

[15] = test system: U-373MG ATCC; assay: Induction of non-apoptotic cell death in human U373 cells at 50 uM after 72 hrs by annexin-V/propidium iodide staining based flow cytometry; type: functional
Outline: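 Flow cytometry with annexin-V/propidium iodide double staining after 72 h. U373 given 0, 5 or 50 μM; MCF-7 treated 72 h with a 1 μM pro-apoptotic positive control. Early apoptosis = AV+/PI−, late = AV+/PI+, non-apoptotic death = AV−/PI+. Means ± SEMs.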

[16] = Growth inhibition of human WI38 cells after 72 hrs by MTT assay; type: cell-based; conditions: WI-38, 72 h; outline: as §4
[17] = test system: U-373MG ATCC; assay: Reduction of colony formation in undifferentiated proapoptotic stimuli-resistant human U373 cells at 5 uM under anchorage-independent culture conditions by quantitative video microscopy; type: functional, cell-based
[18] = test system: U-373MG ATCC; assay: Increase in actin cytoskeleton rigidity in proapoptotic stimuli-resistant human U373 cells at 5 uM after 6 hrs by fluorescence microscopy
[19] = test system: A549; assay: Reduction in mitosis occurrence in proapoptotic stimuli-resistant human A549 cells at 5 uM after 72 hrs by quantitative video microscopy; type: functional; parameters: scale not given: the % may be the effect or the level left
Outline: (§7)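 Cells treated 72 h with 5 μM compound and filmed by computer-assisted phase-contrast videomicroscopy; mitoses counted within a 2 mm² frame over the 72 h observation period, compared with untreated control.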

[20] = test system: U-373MG ATCC; assay: Inhibition of cytokinesis in proapoptotic stimuli-resistant human U373 cells at 5 uM after 72 hrs by quantitative video microscopy; type: functional, cell-based; outline: as §6
[21] = Growth inhibition of proapoptotic stimuli-resistant human OE21 cells after 72 hrs by MTT assay; type: functional, cell-based; conditions: Homo sapiens, OE21, 72 h
[22] = test system: NHDF; assay: Growth inhibition of human NHDF after 72 hrs by MTT assay; type: cell-based; outline: as §4
[23] = Growth inhibition of proapoptotic stimuli-sensitive human Hs683 cells after 72 hrs by MTT assay; type: functional, cell-based, Hs 683; conditions: Homo sapiens, Hs 683, 72 h; outline: as §5
[24] = test system: A549; assay: Cytostatic activity against proapoptotic stimuli-resistant human A549 cells at 5 uM after 72 hrs by quantitative video microscopy; type: functional, cell-based; outline: as §3
[25] = test system: A549; assay: Increase in polymerized actin levels in proapoptotic stimuli-resistant human A549 cells at 5 uM after 6 hrs by fluorescence microscopy; type: functional, cell-based
[26] = test system: B16-F10; assay: Antitumor activity against mouse B16F10 cells implanted in iv dosed B6D2F1 mouse assessed as active dose increasing mouse survival administered thrice weekly for 3 consecutive weeks starting from 5th day post tumor grafting; type: functional
[27] = test system: Mus musculus; assay: Toxicity in iv dosed mouse assessed as reduction of body weight at 5 to 80 mg/kg, iv administered once daily for 5 consecutive days measured after 28 days; type: organism-based; parameters: dose 5-80 mg/kg, route intravenous; conditions: in vivo, 672 h; outline: as §1
[28] = test system: A549; assay: Growth inhibition of proapoptotic stimuli-resistant human A549 cells after 72 hrs by MTT assay; type: functional, cell-based; conditions: Homo sapiens, A549, 72 h; outline: as §4
[29] = Reduction in mitosis occurrence in proapoptotic stimuli-resistant human U373 cells at 5 uM after 72 hrs by quantitative video microscopy; type: functional, U-373MG ATCC; parameters: scale not given: the % may be the effect or the level left; outline: as §7
[30] = test system: SK-MEL-28; assay: Growth inhibition of proapoptotic stimuli-resistant human SK-MEL-28 cells after 72 hrs by MTT assay; type: functional, cell-based; conditions: Homo sapiens, SK-MEL-28, 72 h; outline: as §5
[31] = test system: B16-F10; assay: Growth inhibition of proapoptotic stimuli-sensitive mouse B16F10 cells after 72 hrs by MTT assay; type: functional, cell-based; conditions: Mus musculus, B16-F10, 72 h; outline: as §5

Compound: O[C@H]1[C@H]2c3cc4c(cc3CN3CCC(=C[C@@H]1O)[C@H]23)OCO4 [LYCORINE]
- MTD at 672 h [1]: > 80 mg/kg
- Activity [2]: Active
- Activity [3]: Active
- Activity [4]: Active
- Activity [5]: Active
- Activity [6]: Active
- IC50 [7]: > 100 µM
- Activity [8]: Active
- IC50 [9]: 7.6 µM
- Activity [10]: Active
- Activity [11]: Active
- Activity [12]: inactive
- Activity [13]: inactive
- Activity [14]: Active
- Activity [15]: Active
- IC50 [16]: > 100 µM
- Activity [17]: Active
- Activity [18]: Active
- Activity [19]: >=90%
- Activity [20]: Active
- IC50 [21]: 5.1 µM
- IC50 [22]: > 100 µM
- IC50 [23]: 6.7 µM
- Activity [24]: Active
- Activity [25]: Active
- Dose [26]: 40 mg/kg
- Activity [27]: Non-toxic
- IC50 [28]: 4.3 µM
- Activity [29]: >=90%
- IC50 [30]: 8.5 µM
- IC50 [31]: 6.3 µM
